Shown are actives, neighbours in structure and some others; about 1.9% of the full set was active somewhere.
NOD2 RIPK2 PPI: inhibitors of human NOD2-RIPK2 interaction. inhibition, % at 4.98 µM. O43353. hit rate 0.38% among 360,000. CHO BLA complementation NOD2-RIPK2, CCF4 ratio. AID 624267; in the data active means inhibition above about 21%;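 further: 0% = vehicle only and 100% = reference blocker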
MC4R ag barr: human MC4R agonism via beta-arrestin; P32245; U2OS MC4R beta-arrestin complementation, luminescence; percent of melanotan II response, DMSO zero; activation, % at 8.9 µM; hit rate 0.98% among 360,000;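 active means activation above a per-plate cutoff, the mean activation of sample wells on that plate plus 3 SD, cut at about 8% in these data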
Target sequence (P32245 whole entry, looked up): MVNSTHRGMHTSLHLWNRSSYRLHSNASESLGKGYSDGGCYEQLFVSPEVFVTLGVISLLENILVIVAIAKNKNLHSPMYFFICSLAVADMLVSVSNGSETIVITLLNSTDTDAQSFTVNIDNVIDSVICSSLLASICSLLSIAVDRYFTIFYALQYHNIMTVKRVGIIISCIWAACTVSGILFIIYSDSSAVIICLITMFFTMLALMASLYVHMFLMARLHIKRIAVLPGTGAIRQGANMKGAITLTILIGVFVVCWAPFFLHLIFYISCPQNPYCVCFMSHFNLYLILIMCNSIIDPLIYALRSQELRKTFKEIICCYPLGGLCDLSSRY
NTR1 ag: NTR1 (human) agonism. P30989. NTR1-U2OS beta-arrestin-GFP spot imaging, agonist mode. activation, % at 20 µM. hit rate 0.17% among 330,000. AID 493036;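 active means activation at or above 40% of the spot to cytoplasm intensity ratio, with at least 20 cells analyzed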;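 further: 0% = DMSO without peptide and 100% = 100 nM NTR1 peptide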
TLR9-MyD88 block: blocks human TLR9 binding to MyD88 | hit rate 0.21% among 340,000 | inhibition, % at 4.98 µM | CHO BLA complementation TLR9-MyD88, CCF4 FRET ratio | Q9NR96+Q99836;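 active means inhibition above the mean over all tested compounds plus 3 SD, cut at about 21% in these data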;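 further: 0% = DMSO only wells and 100% = clavulanate BLA inhibitor control wells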
MC4R antag cAMP: blocks human MC4R cAMP signaling; P32245; AID 540295; hit rate 0.48% among 360,000; MC4R-expressing cells, MTII-stimulated cAMP, LANCE TR-FRET; inhibition, % at 6.5 µM;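 active means inhibition above its plate's cutoff, the mean of tested wells on that plate plus 3 SD, cut at about 29% in these data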;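 further: 0% = Melanotan II alone and 100% = Melanotan II plus saturating MCL0020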
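material = U2OS cells stably expressing human melanocortin 4 receptor (MC4R) | also added = Melanotan II challenge | dosing = single nominal compound dose of 6.5 µM | detection = TR-FRET with Eu-cAMP and labeled anti-cAMP, 671 nm | replication = singlicate | timing = compound 30 min, challenge 1 h, detection 1 h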
TLR4-MyD88 BLA: blocks binding of human TLR4 to MyD88. inhibition, % at 8.4 µM. HeLa CL3-4 TLR4/MyD88 BLA complementation, FRET ratio. hit rate 0.18% among 200,000. O00206+Q99836; in the data active means inhibition above about 25%;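 further: 0% = vehicle and 100% = reference inhibitor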
MC4R barr conf: human MC4R beta-arrestin agonism confirmation. shares compounds with MC4R ag barr. U2OS MC4R beta-arrestin recruitment, luminescence; scaled DMSO 0%, Melanotan II 100%. activation, % at 8.9 µM. hit rate 31% among 2,400. AID 602192;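 active means mean activation across replicates above the hit cutoff set in the earlier primary screen, cut at about 8% in these data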
MOR-DOR barr ag: OPRM1-OPRD1 heterodimer agonism counter-screen; shares compounds with MC4R ag barr; U2OS PathHunter beta-arrestin, beta-gal luminescence; percent of deltorphin B response, DMSO zero; activation, % at 9.2 µM; hit rate 5.8% among 2,400;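 active means mean activation across replicates exceeds the hit threshold derived in the earlier primary screen, cut at about 18% in these data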;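 further: 100% = deltorphin B at 0.9 µM final and 0% = DMSO alone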
The depositor's hits bear a star; nt = not tested or not shown.

SMILES	NOD2 RIPK2 PPI	MC4R ag barr	NTR1 ag	TLR9-MyD88 block	MC4R antag cAMP	TLR4-MyD88 BLA	MC4R barr conf	MOR-DOR barr ag
COc1ccc(CCCNC(=O)C2Cc3c(-c4cccc(NC(C)=O)c4)ccnc3O2)cc1 (stereo not drawn)	-12	-1	nt	nt	-15	nt	nt	nt
CC(=O)Nc1ccc(C2=CC(=O)C[C@H](c3ccc(Cl)cc3)C2)cc1	9	-1	2	0	-2	nt	nt	nt
CCC(C(=O)NC(C)(C)C)N(C(=O)Cn1nnc(-c2cccs2)n1)c1cnc2ccccc2c1 (stereo not drawn)	5	-1	-2	3	-1	-14	nt	nt
CCc1nnc(NC(=O)CSc2ncnc3scc(-c4ccc(C)cc4)c23)s1	-12	11*	7	1	12	-6	14*	4
COc1ccc(/C=N/NC(=O)CCn2c3ccccc3c3ccccc32)cc1O	10	0	8	-2	-9	6	nt	nt
Cc1cc(C(C)(C)CC(C)(C)C)ccc1OCCOCC[N+](C)(C)Cc1ccccc1	-10	25*	20	-6	11	nt	37*	29*
Oc1oc(-c2ccccc2Br)nc1C=Nc1ccc(Br)cn1	-6	21*	1	1	2	2	10*	3
Cc1ccnc(NC(=S)N2CCN(c3cccc(C(F)(F)F)c3)CC2)c1	2	-3	6	-2	13	nt	nt	nt
Cc1nc(NC(=O)c2cccc(-c3cc4ccccc4oc3=O)c2)ccc1Br	3	24*	25	2	-5	-7	17*	12
O=C(CN1C(=O)NC2(CCCC2)C1=O)Oc1ccc2ccc(=O)oc2c1	-11	-2	1	-18	17	nt	nt	nt
CCOc1ccc(-c2cc(C(=O)NCc3ccc(C(F)(F)F)cc3)[nH]n2)c(C)c1	-5	13*	nt	nt	1	nt	1	8
Cc1ccc(C(=O)c2no[n+]([O-])c2C(=O)c2ccc(C)cc2)cc1	-2	19*	8	-7	18	-14	5	39*
N=C1C(c2nc(-c3ccc(F)cc3)cs2)=C(O)CN1Cc1ccc(Cl)cc1	3	14*	1	0	11	8	5	7
Cc1cc(C)nc(Nc2nc(C(N)Cc3ccc(Cl)cc3)cs2)n1 (stereo not drawn)	11	9.8*	nt	nt	-8	nt	28*	13
CCc1cc2c(=O)c(-c3nc4ccccc4n3C)c(C)oc2c(CN(CC)CC)c1O	-12	0	4	-13	13	0	nt	nt
c1ccc2c(c1)ccc1ccccc12	-11	5	-1	-10	-7	nt	nt	nt
O=C(OC1CCOC1=O)c1ccccc1C(=O)c1ccc(Cl)c([N+](=O)[O-])c1 (stereo not drawn)	14	0	9	-5	23	nt	nt	nt
O=C(O)c1cccc(N2C(=O)C=CC2=O)c1	-11	2	nt	-2	-2	nt	nt	nt
Cc1cc(OCc2cc(C(=O)NC3CCC3)no2)cc(C)c1Cl	4	11*	2	2	3	nt	0	4
COc1ccc(CCn2c(C)cc(C(=O)COC(=O)c3ccc(O)cc3O)c2C)cc1	5	25*	nt	5	13	nt	9.3*	10
CN(CC(=O)Nc1c(Cl)cccc1Cl)C(=O)CCC1CCCC1	-12	-4	0	2	-2	nt	nt	nt
COc1ccc(NC(=O)CCNS(=O)(=O)c2cc(Br)cnc2N)c(OC)c1	1	0	-1	12	2	nt	nt	nt
O=C(NC(=S)Nc1ccccc1O)c1ccc(-c2ccc(Cl)cc2)o1	3	30*	1	7	2	-6	2	10
COc1ccc(C(=O)C=Cc2ccc3c(c2)OCO3)cc1OC	-2	0	nt	-8	4	nt	nt	nt
COc1cccc(C(=O)Nn2c(-c3cccs3)nc3ccccc3c2=O)c1OC	4	0	1	6	8	-3	nt	nt
O=C(COC(=O)/C=C/c1ccco1)NC1CCCCC1	4	-1	-1	-10	4	nt	nt	nt
Cc1oc2c(c1C(=O)c1ccccc1)C(=O)C(=O)c1ccccc1-2	-2	3	14	2	-10	-5	nt	nt
